The values that follow come from ChEMBL document CHEMBL3351540, “Novel antiproliferative chimeric compounds with marked histone deacetylase inhibitory activity” (ACS Med Chem Lett, 2014).

Active and inactive are the calls of the source. No cut-off for these calls is given here.

The subject of assay [1] is K562. The experiment in a line: Induction of apoptosis in human K562 cells using annexin-V/PI staining by flow cytometry. Type of assay: functional, cell-based. The method in brief:
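K562 cells treated for 48 h; apoptosis scored by annexin V test. AC50 is the concentration inducing apoptosis in 50% of cells. Triplicate points, SD error bars.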

Assay [2] has as its system K562. Nature of the assay: Cell cycle arrest in human K562 cells assessed as block at G1 phase at 40 uM after 24 hrs using propidium iodide staining by FACScan flow cytometry. The format is functional, cell-based.
Assay [3] deals with K562. The experiment in a line: Cell cycle arrest in human K562 cells assessed as block at G2-M phase at 40 uM after 24 hrs using propidium iodide staining by FACScan flow cytometry. Type of assay: functional, cell-based.
For assay [4], the system named is K562. The experiment in a line: Antiproliferative activity against human K562 cells assessed as growth inhibition after 48 hrs by trypan blue dye exclusion method. Type of assay: functional, cell-based. Particulars: K562, 48 h.
For a further assay, the target named is Histone deacetylase 1 (Homo sapiens, UniProt Q13547). The experiment in a line: Inhibition of human recombinant HDAC1 using modified Boc-Lys(Ac)-AMC MAL as substrate after 1 hr by fluorescent activity assay.
Chain of Histone deacetylase 1 (Q13547 whole entry): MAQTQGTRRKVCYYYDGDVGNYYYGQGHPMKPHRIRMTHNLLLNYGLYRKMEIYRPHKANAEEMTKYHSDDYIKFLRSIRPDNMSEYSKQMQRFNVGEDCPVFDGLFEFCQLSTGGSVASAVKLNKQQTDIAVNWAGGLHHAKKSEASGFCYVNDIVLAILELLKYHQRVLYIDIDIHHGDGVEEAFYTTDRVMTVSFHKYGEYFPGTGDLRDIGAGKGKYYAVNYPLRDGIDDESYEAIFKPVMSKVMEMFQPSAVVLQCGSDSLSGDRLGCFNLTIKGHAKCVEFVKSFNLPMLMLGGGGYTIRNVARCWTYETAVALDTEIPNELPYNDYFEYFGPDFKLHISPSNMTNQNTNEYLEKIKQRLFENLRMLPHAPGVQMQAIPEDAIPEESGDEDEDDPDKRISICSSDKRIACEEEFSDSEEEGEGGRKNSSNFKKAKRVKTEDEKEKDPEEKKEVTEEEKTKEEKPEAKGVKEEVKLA
Assay [5] has as its system MCF7. The experiment in a line: Antiproliferative activity against human MCF7 cells at 5 uM after 10 hrs by real-time mode analysis. Type of assay: functional, cell-based. The method in brief:
(§1)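 Real-time proliferation of MCF-7 cells treated with 5 μM compound, recorded as cell index versus time over 36 h. Doubling time was calculated over the 10−18 h interval.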

For assay [6], the system named is K562. The experiment in a line: Ratio of SAHA AC50 to compound AC50 for human K562 cells using annexin-V/PI staining by flow cytometry. The format is functional.
Assay [7] deals with MCF7. The experiment in a line: Cell cycle arrest in human MCF7 cells assessed as block at G2-M phase at 5 uM after 24 to 96 hrs using propidium iodide staining by FACScan flow cytometry. Type of assay: functional, cell-based.
Assay [8] addresses T1, Protein deacetylase HDAC6 (Homo sapiens, UniProt Q9UBN7).
T1 sequence (Q9UBN7 whole entry): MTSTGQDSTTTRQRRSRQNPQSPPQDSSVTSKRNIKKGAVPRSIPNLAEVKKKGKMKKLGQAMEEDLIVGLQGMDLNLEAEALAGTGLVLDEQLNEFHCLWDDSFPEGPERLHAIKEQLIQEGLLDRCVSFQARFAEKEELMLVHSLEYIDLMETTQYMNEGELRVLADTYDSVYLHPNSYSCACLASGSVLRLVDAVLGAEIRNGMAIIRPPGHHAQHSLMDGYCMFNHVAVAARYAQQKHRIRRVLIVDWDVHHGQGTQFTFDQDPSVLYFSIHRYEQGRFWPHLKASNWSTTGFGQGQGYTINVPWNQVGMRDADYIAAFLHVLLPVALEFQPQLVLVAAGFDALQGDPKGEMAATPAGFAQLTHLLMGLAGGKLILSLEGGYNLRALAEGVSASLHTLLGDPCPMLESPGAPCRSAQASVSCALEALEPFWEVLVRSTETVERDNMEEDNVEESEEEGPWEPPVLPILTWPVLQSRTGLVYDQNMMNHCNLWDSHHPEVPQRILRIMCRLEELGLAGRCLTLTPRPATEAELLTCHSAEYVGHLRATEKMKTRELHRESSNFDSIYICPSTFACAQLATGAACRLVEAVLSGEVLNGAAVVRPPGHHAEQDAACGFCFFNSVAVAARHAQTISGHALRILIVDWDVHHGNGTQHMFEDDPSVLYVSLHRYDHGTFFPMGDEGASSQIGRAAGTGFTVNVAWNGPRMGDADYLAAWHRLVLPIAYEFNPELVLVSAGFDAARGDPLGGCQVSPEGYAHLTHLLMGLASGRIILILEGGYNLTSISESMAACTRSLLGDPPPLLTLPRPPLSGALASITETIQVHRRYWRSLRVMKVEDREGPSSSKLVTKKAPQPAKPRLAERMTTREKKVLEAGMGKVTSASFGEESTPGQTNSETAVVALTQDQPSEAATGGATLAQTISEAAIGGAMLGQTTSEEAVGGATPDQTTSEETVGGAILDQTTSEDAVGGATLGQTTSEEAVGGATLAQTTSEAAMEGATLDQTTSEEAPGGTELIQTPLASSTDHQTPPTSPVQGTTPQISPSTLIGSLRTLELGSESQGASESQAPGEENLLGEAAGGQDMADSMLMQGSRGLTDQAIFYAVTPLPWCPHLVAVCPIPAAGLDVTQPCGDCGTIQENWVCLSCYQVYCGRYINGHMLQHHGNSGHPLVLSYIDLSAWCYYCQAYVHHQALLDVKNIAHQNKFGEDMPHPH
The experiment in a line: Inhibition of human recombinant HDAC6 using Z-MAL as substrate after 1 hr by fluorescent activity assay.

Assay [9] deals with MCF7. Nature of the assay: Antiproliferative activity against human MCF7 cells assessed as reduction in doubling time at 5 uM after 10 to 18 hrs by real-time mode analysis. Type of assay: functional, cell-based. The gist of the method: as §1
Assay [10] can be described thus: Cell cycle arrest in human U937 cells assessed as block at G1 phase at 5 uM after 24 to 96 hrs using propidium iodide staining by FACScan flow cytometry. As to conditions: U-937.
A further assay deals with Histone deacetylase 4 (Homo sapiens, UniProt P56524). The experiment in a line: Inhibition of human recombinant HDAC4 using (S)-[5-Acetylamino-1-(2-oxo-4-trifluorometyl-2Hchromen-7-ylcarbamoyl)pentl]carbami acid tert-Butyl Ester as substrate after 1 hr by fluorescent activity assay.
Chain of Histone deacetylase 4 (P56524 whole entry): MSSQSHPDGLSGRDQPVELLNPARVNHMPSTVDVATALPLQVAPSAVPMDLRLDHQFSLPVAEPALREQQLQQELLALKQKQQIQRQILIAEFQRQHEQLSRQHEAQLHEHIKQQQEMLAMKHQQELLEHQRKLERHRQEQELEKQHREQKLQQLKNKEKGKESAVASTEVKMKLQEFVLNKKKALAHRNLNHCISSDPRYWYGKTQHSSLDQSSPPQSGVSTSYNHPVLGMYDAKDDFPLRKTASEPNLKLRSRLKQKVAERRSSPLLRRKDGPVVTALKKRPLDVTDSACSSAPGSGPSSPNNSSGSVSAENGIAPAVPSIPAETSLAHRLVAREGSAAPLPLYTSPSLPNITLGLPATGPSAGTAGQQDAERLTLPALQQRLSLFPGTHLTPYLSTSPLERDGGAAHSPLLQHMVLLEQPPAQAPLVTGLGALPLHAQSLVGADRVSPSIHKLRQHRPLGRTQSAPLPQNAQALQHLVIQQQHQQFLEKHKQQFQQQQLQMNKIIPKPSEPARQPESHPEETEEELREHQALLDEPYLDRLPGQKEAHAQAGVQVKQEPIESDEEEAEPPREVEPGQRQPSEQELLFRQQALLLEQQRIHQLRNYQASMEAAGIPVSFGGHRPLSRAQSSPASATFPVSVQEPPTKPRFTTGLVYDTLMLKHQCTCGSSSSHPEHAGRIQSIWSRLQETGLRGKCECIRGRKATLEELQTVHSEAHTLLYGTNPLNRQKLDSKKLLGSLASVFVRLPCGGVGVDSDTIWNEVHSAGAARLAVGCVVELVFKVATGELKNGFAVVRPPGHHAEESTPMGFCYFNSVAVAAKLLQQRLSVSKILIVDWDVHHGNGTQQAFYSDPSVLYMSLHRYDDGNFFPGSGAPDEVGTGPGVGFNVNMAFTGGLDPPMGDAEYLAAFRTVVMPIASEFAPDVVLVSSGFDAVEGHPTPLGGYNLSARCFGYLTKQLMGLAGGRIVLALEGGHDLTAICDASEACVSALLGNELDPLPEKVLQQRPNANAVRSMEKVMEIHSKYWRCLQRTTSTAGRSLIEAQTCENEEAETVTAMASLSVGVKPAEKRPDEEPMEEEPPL
The subject of assay [11] is MCF7. The experiment in a line: Antimigratory activity against human MCF7 cells assessed as reduction in slope values at 5 uM up to 24 hrs by real-time mode analysis. Further details: scale not given: the % may be the effect or the level left. The format is functional. The method in brief: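 MCF-7 cells exposed to 5 μM compound and tracked in real time as cell index versus time over 27 h. Migration was expressed as the slope of the cell index within 24 h.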

A short description of assay [12]: Cell cycle arrest in human U937 cells assessed as block at G1 phase at 5 uM after 24 to 96 hrs using propidium iodide staining by FACScan flow cytometry. The format is functional, cell-based. Particulars: U-937.
Assay [13] deals with U-937. The experiment in a line: Induction of apoptosis in human U937 cells using annexin-V/PI staining after 48 hrs by flow cytometry relative to SAHA. The format is functional. The gist of the method: (§2)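 U937 cells treated with 5 μM compound for 48 h, with SAHA at 5 μM as positive control. Apoptosis and necrosis measured by annexin V/PI double staining and flow cytometry. Triplicate points, SD error bars.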

The test system of assay [14] is MCF7. The experiment in a line: Cell cycle arrest in human MCF7 cells assessed as block at G2 phase at 5 uM after 24 to 96 hrs using propidium iodide staining by FACScan flow cytometry.
Assay [15] concerns U-937. The experiment in a line: Induction of apoptosis in human U937 cells using annexin-V/PI staining after 48 hrs by flow cytometry. Type of assay: functional, cell-based. The method in brief:
as §2

In the case of `Oc1ccc(-c2ccc(-c3cc(O)cc(O)c3)cc2)cc1`, the AC50 in the assay on K562 [1] was above 50 µM.
Consider `COc1cc(/C=C/c2ccc(OC)c(N)c2)cc(OC)c1`, for which the result with K562 [2] and in the assay on K562 [3] was Active. Further, in the assay with K562 [4], the half-maximal inhibitory concentration (IC50) was determined as 2.5 µM. Further, in the assay with K562 [1], half-maximal activity (AC50) was put at 20 µM.
For the molecule `O=C(CCCCCCNC(=O)c1ccc(-c2ccc(-c3cc(O)cc(O)c3)cc2)cc1)NO`, the IC50 worked out at 2.5 µM in the assay with K562 [4] and 15.7 µM at Histone deacetylase 1. Besides, the activity in the assay on K562 [1] was half-maximal at 16 µM (AC50).
For `O=C(NO)c1ccc(-c2ccc(-c3cc(O)cc(O)c3)cc2)cc1` the same measures were 20 µM, 8.9 µM and above 50 µM.
Consider `COc1cc(/C=C/c2ccc(OC)c(NC(=O)CCCCCCC(=O)NO)c2)cc(OC)c1`, for which the outcome (with MCF7 [5]; in the assay with MCF7 [7]; in the assay with MCF7 [9]; in [10]; in assay [12]; in the assay with MCF7 [14]) was Active. The Ratio with K562 [6] is recorded as 2. The IC50 was 0.7 µM with K562 [4], 1.3 µM in assay [8], 0.8 µM at Histone deacetylase 1 and 9.8 µM on Histone deacetylase 4. In addition, the Activity with MCF7 [11] was 25%. Besides, the “fold change (FC)” value with U-937 [13] was determined as 2. For the same molecule, the AC50 with K562 [1] is 5 µM.
With `COc1cc(/C=C\c2ccc(OC)c(NC(=O)CCCCCCC(=O)NO)c2)cc(OC)c1`, the result in the assay on K562 [2] and in the assay on K562 [3] was Active. Besides, the IC50 with K562 [4] came out at 7.5 µM; in assay [8], 1.6 µM; on Histone deacetylase 1 it was 2.1 µM; at Histone deacetylase 4, 7.6 µM. In addition, in the assay with K562 [1], the AC50 is 40 µM.
Regarding `O=C(CCCCCNC(=O)c1ccc(-c2ccc(-c3cc(O)cc(O)c3)cc2)cc1)NO`, the IC50 in the assay with K562 [4] was 6 µM; at Histone deacetylase 1 it was 0.9 µM. The molecule further showed an AC50 with K562 [1] of 38 µM.
`COc1cc(/C=C\c2ccc(OC)c(N)c2)cc(OC)c1`: the IC50 in the assay with K562 [4] came to 0.025 µM. The same molecule gave a half-maximal activity concentration (AC50) in the assay on K562 [1] of 0.25 µM.
For the molecule `O=C(CCCCCCC(=O)Nc1ccccc1)NO` [VORINOSTAT], the result (in the assay with K562 [2]; in the assay with K562 [3]; in the assay on MCF7 [7]; with MCF7 [9]; in [10]; in assay [12]) was Active. Besides, the result with U-937 [15] and in the assay on MCF7 [14] was Active. In the assay on K562 [1], the activity was half-maximal at 10 µM (AC50).
